Measured values: ChEMBL document CHEMBL4373706, “Discovery of Inhibitors of Aurora/PLK Targets as Anticancer Agents” (J Med Chem, 2019)
Active and inactive are the calls of the source. The rule behind the calls is not given here.

Legend:
HCT-116 [1] = test: Antitumor activity against human HCT116 cells xenografted in BALB/c mouse assessed as survival rate at 10 mg/kg, iv administered every 3 days for 60 days relative to control; type: functional; details: HCT-116, iv
Calu-6 = test: Antiproliferative activity against human Calu6 cells measured after 48 hrs by MTT assay; type: functional, cell-based
Summary of the method: (§1)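 Cells were exposed to a range of compound concentrations for 48 h. MTT reagent was then added and absorbance read at 490 nm. Viability was normalized to vehicle control set as 100%, from n = 3 independent experiments, and IC50 was taken from the dose–response curves.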

HCT-116 [2] = test: Antiproliferative activity against human HCT116 cells measured after 48 hrs by MTT assay; type: functional, cell-based; summary of the method: as §1
MCF7 = test: Antiproliferative activity against human MCF7 cells measured after 48 hrs by MTT assay; type: functional, cell-based; summary of the method: as §1
A549 = test: Antiproliferative activity against human A549 cells measured after 48 hrs by MTT assay; type: functional, cell-based; summary of the method: as §1
HCT-116 [3] = test: Induction of apoptosis in human HCT116 cells assessed as increase in apoptotic index at 1 to 10 uM measured after 48 hrs by Annexin V-FITC/propidium iodide staining-based flow cytometry; type: functional, cell-based
HCT-116 [4] = test: Inhibition of colony formation in human HCT116 cells at 10 uM incubated for 48 hrs followed by supplemented with fresh medium every 3 days for 2 weeks by crystal violet staining-based assay; type: functional, cell-based
HCT-116 [5] = test: Antiproliferative activity against human HCT116 cells measured after 96 hrs by Brdu incorporation-based ELISA; type: functional, cell-based; details: HCT-116, 96 h

| SMILES | survival at 10 mg/kg (HCT-116 [1]) [%] | Activity (Calu-6) | Activity (HCT-116 [2]) | Activity (MCF7) | Activity (A549) | Activity (HCT-116 [3]) | inhibition (HCT-116 [4]) | IC50 (HCT-116 [5]) [µM] |
| --- | --- | --- | --- | --- | --- | --- | --- | --- |
| O=c1[nH]cc(F)c(=O)[nH]1 [FLUOROURACIL] | 30 |  |  |  |  |  |  |  |
| COc1ccc(C(=O)Nc2ccc3cc(C(=O)NC4CC4)ccc3c2)cc1 |  | Active | Active | Active | Active |  |  |  |
| O=C(Nc1ccc2cc(C(=O)NC3CCCCC3)ccc2c1)c1ccc(F)cc1 |  | Active | Active | Active | Active |  |  |  |
| CC[C@@H]1C(=O)N(C)c2cnc(Nc3ccc(C(=O)NC4CCN(C)CC4)cc3OC)nc2N1C1CCCC1 |  |  |  |  |  | Active | inactive |  |
| COc1cc(Nc2ncc3c(n2)-c2ccc(Cl)cc2C(c2c(F)cccc2OC)=NC3)ccc1C(=O)O [ALISERTIB] |  |  |  |  |  | Active | inactive | 32 |
